High-throughput results deposited in PubChem by several laboratories.
An excerpt weighted towards active compounds, which were near 2.3% of everything screened.
TPT1 inh – Candida albicans TPT1 enzyme inhibitors, primary screen, biochemical, fluorescence polarization. tRNA 2'-phosphotransferase TPT1 (Candida albicans SC5314). recombinant caTPT1, FP RNA substrate dephosphorylation. inhibition, % at 5 µM. 300,000 tested, 0.81% active. AID 1962, 2009;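 active = inhibition above the mean of all tested compounds plus 3 SD, set per screening campaign, cut at about 24% in these data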;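 note: plate controls were DMSO alone for no effect and ferristatin control at 100 nM for full effect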
HNF4A DNA FP – change in binding of human HNF4A to DNA, primary screen, biochemical, fluorescence polarization, FITC-DNA | Hepatocyte nuclear factor 4-alpha (Homo sapiens), P41235 | 1 h | activity change, % at 10 µM | 360,000 tested, 0.3% active | AID 1224865, 2016; in the data active = activity change above about 30%, passing the limit was not always enough
Target sequence (P41235 whole entry, looked up): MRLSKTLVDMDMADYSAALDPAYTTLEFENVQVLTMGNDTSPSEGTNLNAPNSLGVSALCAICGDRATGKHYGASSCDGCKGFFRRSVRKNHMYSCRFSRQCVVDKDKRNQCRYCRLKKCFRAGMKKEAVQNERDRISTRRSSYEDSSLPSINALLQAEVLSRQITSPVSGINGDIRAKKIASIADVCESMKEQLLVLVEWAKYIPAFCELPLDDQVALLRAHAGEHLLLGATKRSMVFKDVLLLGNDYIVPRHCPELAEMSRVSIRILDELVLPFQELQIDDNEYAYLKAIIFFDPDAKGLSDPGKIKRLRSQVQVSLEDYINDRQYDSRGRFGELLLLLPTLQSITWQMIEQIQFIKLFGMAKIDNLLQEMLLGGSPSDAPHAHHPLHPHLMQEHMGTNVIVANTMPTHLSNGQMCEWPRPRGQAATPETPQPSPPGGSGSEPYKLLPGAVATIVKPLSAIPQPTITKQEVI
Myeloid diff 2 – induction of myeloid progenitor differentiation, primary screen, cell-based, flow cytometry, MLPCN library; ER-HoxA9 myeloid progenitors, lysozyme-GFP differentiation; calls only at 10 µM; 360,000 tested, 1% active; AID 624256, 2012;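 active = normalized GFP-positive differentiation at or above the plate's own cutoff, the solvent-only control mean plus 3 SD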;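 note: cells exposed to compound for four days before flow analysis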
CSN inh – inhibitors of CSN-mediated cullin deneddylation, primary screen, biochemical, fluorescence polarization, uHTS | Purified CSN, SCF-Nedd8-OG deneddylation | inhibition, % at 12.5 µM | 360,000 tested, 0.38% active | AID 651999, 2013;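 active = pattern-corrected inhibition above about 35%, with an unprinted fluorescence ratio check between 0.5 and 1.5, limit read from the data, passing the limit was not always enough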;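 note: 0% = enzyme with substrate and 100% = substrate without enzyme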
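Material: human Csn5 produced in HEK293T cells; Input: enzyme 0.24 nM; Reagent: SCFSkp2-Nedd8OG substrate at 10 nM final; Dosing: 12.5 µM compound; Incubation: 90 min reaction at room temperature; Detection: fluorescence polarization of the substrate; Evaluation: % inhibition of substrate cleavage by Csn5; Control set: substrate-only high control, full reaction low control.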
Rpn11 inh – Rpn11 (PSMD14) deubiquitinase inhibitors, primary screen, biochemical, fluorescence polarization, uHTS; human 26S proteasome, Ub4-pepOG fluorescence polarization; 20S core pre-blocked with epoxomicin; inhibition, % at 20 µM; AID 588493, 2011; 360,000 tested, 0.59% active;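 active = inhibition at 20 µM, scaled to each plate's controls, above about 33%, limit read from the data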
Myeloid diff – inducers of myeloid progenitor differentiation, confirmation, cell-based, GFP/Mac1 flow cytometry, cherry pick 01; ER-HoxA9 myeloid progenitors, GFP/Mac1 double-positive flow; shares compounds with Myeloid diff 2; 2,300 tested, 2% active; calls only;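 active = share of green or green-and-red cells above 9 and 9% in run 1 or 4 and 3% in run 2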
GFP autofluor – compound fluorescence in myeloid differentiation counter-screen. shares compounds with Myeloid diff 2. ER-HoxA9 myeloid progenitors, no estrogen, GFP autofluorescence flow cytometry; vehicle wells 0%, positive control 100%. fluorescence response, % (concentration not given with the values). 2,300 tested, 7.4% active;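 active = over 5% cells positive for green fluorescent reporter, or over 2% positive for both it and APC stain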;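 note: range taken on the double positive population between DMSO and positive control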
CSN5 deneddyl – Csn5 deneddylation inhibitors, confirmation, biochemical, fluorescence polarization, single concentration, SCF-Nedd8OG substrate; shares compounds with CSN inh; Csn5 deneddylation of SCF-Nedd8OG, 90 min; inhibition, % at 16.6 µM; 540 tested, 62% active; in the data active = inhibition above about 50%;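 note: 0% = DMSO with enzyme and 100% = no enzyme wells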
MMP-2 counter – MMP-2 protease inhibition counter-screen, confirmation, counter-screen for CSN deneddylation inhibitor project, biochemical, fluorescence, single concentration; shares compounds with CSN inh; AID 720655, 2013; inhibition, % at 16.6 µM; 540 tested, 33% active; recombinant MMP-2, FRET substrate fluorescence, 60 min;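 active = corrected plate-normalized z-score of 5 or more, or -5 or less, or inhibition of 15% or more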;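 note: plate controls were DMSO wells with enzyme for no effect and buffer wells lacking MMP-2 for full effect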
Thrombin counter – counter-screen for CSN deneddylation inhibitors: bovine thrombin inhibition; shares compounds with CSN inh; bovine thrombin cleavage of Ub4-pepOG, fluorescence polarization; inhibition, % at 16.6 µM; 540 tested, 49% active; AID 720656;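 active = inhibition at or above a set limit, with a fluorescence interference ratio between 0.5 and a set maximum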
Active calls of the source: *; i = inactive; ? = inconclusive; . = not tested or not shown; + = active, no number.

SMILES	TPT1 inh	HNF4A DNA FP	Myeloid diff 2	CSN inh	Rpn11 inh	Myeloid diff	GFP autofluor	others
N#CC1=C(N)Oc2n[nH]c(-c3ccccn3)c2C1c1c(F)cccc1Cl (stereo not drawn)	-1	1	i	-7	-6	i	0
Cc1ccc(C)c(N=Nc2nc3ccccc3n2C)c1	-3	-4	+	-4	-8	i	0
CCOC(CNC(=O)C(=O)Nc1cc2c3c(c1)CCN3C(=O)CC2)OCC	-3	1	?	0	-5	.	.
CC(C)(C)NC(=O)C(c1cc2ccccc2o1)n1c(-c2ccc(-c3ccccc3)cc2)nc2ccccc21 (stereo not drawn)	.	9	i	19	.	.	.
CCN1C(=O)[C@H]2[C@@H](c3ccc(-c4cccc(Cl)c4)c(OC)c3)N3CCCC[C@@]3(C(=O)OC)[C@H]2C1=O	.	-4	i	2	5	.	.
CCOC(=O)N1CCN(S(=O)(=O)c2ccc(C(=O)Nc3sc4c(c3C(N)=O)CCN(CC)C4)cc2)CC1	15	0	i	2	26	.	.
COC(=O)c1ccccc1NC(=O)c1cc2nc(C3CC3)cc(C(F)(F)F)n2n1	2	-4	i	-3	4	.	.
CCOc1ccc(C(=O)NCC(=O)OCc2c(F)cccc2Cl)cc1OCC	1	0	i	5	2	i	0
CC1CCN(C(=S)Nc2cccc(S(=O)(=O)N(C)C)c2)CC1	-1	0	+	6	6	i	0
CC1Cc2ccccc2N1C(=S)Nc1cccc(S(=O)(=O)N(C)C)c1 (stereo not drawn)	-2	4	i	-8	4	.	.
CCC(C)[C@H](NC(=O)NCc1ccccc1Cl)C(=O)OC (stereo partly drawn)	-1	2	i	0	5	i	0
CCOc1cc(N2CCOCC2)c(OCC)cc1NC(=O)c1cnccn1	.	-1	i	1	-8	.	.
O=C(c1ccc(-c2ccc([N+](=O)[O-])cc2)o1)N1CCCCCCC1	.	3	+	-1	-2	i	0
COc1ccc(CC(=O)NN2C(=O)c3ccccc3C2=O)cc1	-2	1	+	-1	-2	i	0
Cc1sc2nc(SCc3ccc(C(=O)O)cc3)n(Cc3ccco3)c(=O)c2c1C	0	2	i	5	2	.	.
COc1ccc(/C=C/C(=O)NC2CCCCCCC2)cc1S(=O)(=O)N1CCOCC1	-1	2	i	-2	1	i	0
Cn1c(C(=O)NC2CCCCCC2)cc2c(=O)n(C)c3ccccc3c21	-4	-1	i	-2	-7	.	.
Cc1nn(C)c2ncc(C(=O)c3cc(F)ccc3O)cc12	-1	0	i	1	-1	.	.
CCCCCCOc1ccc(NC(=O)CC2C(=O)N(CC)C(=S)N2Cc2ccco2)cc1 (stereo not drawn)	1	0	i	-2	-1	.	.
CNc1ccccc1C(C)(C)c1cc(-c2cccc(Br)c2)no1	-16	21	+	15	39	i	81*
COc1ccc(OC)c(CC(=O)Nc2ccc3c(c2)c(=O)n(C)n3Cc2cccc(C(F)(F)F)c2)c1	.	-1	i	2	4	.	.
CN1C(=S)N(c2cccnc2)C(=O)/C1=C\c1ccc(N(C)C)cc1	.	76*	+	47*	.	i	3	CSN5 deneddyl=68*;MMP-2 counter=-10;Thrombin counter=22*
N#C/C(C(=O)NCCc1ccccc1)=C1/N=C(NC(=O)c2cccs2)c2ccccc21	3	9	i	3	2	.	.
Cc1cccc(N=CC=C2OC(C)(C)C(C)(C)O2)c1	0	1	+	4	-8	i	0
O=C(CN1C(=O)C2CCCCC2C1=O)N1CCN(c2ccccc2)CC1 (stereo not drawn)	0	-2	i	6	-2	.	.
SMILES	TPT1 inh	HNF4A DNA FP	Myeloid diff 2	CSN inh	Rpn11 inh	Myeloid diff	GFP autofluor	others
CCOC(=O)CCSc1nc(C(C)(C)C)cc(C(F)(F)F)c1C#N	1	-13	i	1	-4	.	.
COCCCn1c(SCC(=O)OC2CCCCC2)nnc1-c1cccs1	0	-4	i	-1	-3	i	0
Cc1oc(-c2ccccc2F)nc1CS(=O)CC(=O)NC1CCCC1 (stereo not drawn)	2	-2	i	-5	-1	.	.
CCCCNC(=O)CCc1nc2cccnc2n1Cc1ccccc1	-1	2	+	2	5	i	0
O=C(O)Cc1ccc2c(c1)N(S(=O)(=O)c1cccs1)CC(C(=O)O)O2 (stereo not drawn)	-3	0	i	3	9	.	.
CCOC(=O)C1=NN(C(=O)c2ccc(OC)cc2)C(O)(c2ccc(Cl)cc2)C1 (stereo not drawn)	1	1	+	5	0	i	0
CCCCOc1ccc(C(O)(CCC)CCN2CCOCC2)cc1 (stereo not drawn)	1	-1	i	-7	-2	i	0
Cc1ccc(NC(=S)Nc2cccc3cnccc23)cc1C	2	6	i	37*	5	i	2
CC(C)COC(=O)N(C)C[C@@H]1OCc2cnnn2CCCC(=O)N([C@@H](C)CO)C[C@H]1C	.	1	i	6	-3	.	.
Cc1ccc(NC2=CC(=O)C(=O)c3ccccc32)c(C)c1	.	-1	+	-1	-4	i	3.1*
O=C1c2ccccc2C(c2nnnn2-c2ccc3c(c2)OCCO3)N1Cc1cccs1 (stereo not drawn)	.	-3	i	-3	.	.	.
NS(=O)(=O)c1ccc(NC(=O)CN2CCCc3ccccc32)cc1	4	12	+	11	.	i	0
COc1cc(OC)c(-c2c3cc(O)c(=O)cc-3oc3cc(O)c(O)cc23)cc1OC	5	-90	+	81*	.	i	99*	MMP-2 counter=+;Thrombin counter=-84
Cc1nn(C(=O)c2ccc([N+](=O)[O-])cc2)c(C)c1Br	-4	14	+	1	1	i	0
CC(=O)N(C)/C=C1\Sc2ccccc2C1=O	-1	7	i	-2	1	.	.
CO[C@@H]1CN(C)C(=O)c2ccc(NS(=O)(=O)c3c(C)noc3C)cc2OC[C@@H](C)NC[C@@H]1C	.	4	i	-2	.	.	.
